The results in this text go back to ChEMBL document CHEMBL1141316, “Lyngbyastatins 5-7, potent elastase inhibitors from Floridian marine cyanobacteria, Lyngbya spp” (J Nat Prod, 2007).

The source made the active and inactive calls. The rule behind the calls is not given here.

The nature of assay [1]: Inhibition of pig elastase. Details: species or system Sus scrofa. In short, it runs like this:
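Porcine pancreatic elastase, 75 µg/mL stock in Tris-HCl pH 8.0. Enzyme was preincubated with test sample (5% DMSO final) at 30 °C for 20 min. Then N-succinyl-Ala-Ala-Ala-p-nitroanilide was added at 1.5 mM final (Km). Absorbance increase at 405 nm was read every 5 min for 30 min. Dilution series in DMSO ran from 1 mM to 100 pM, in triplicate, with PMSF as positive control.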

Assay [2] in a line: Inhibition of bovine alpha chymotrypsin. The arrangement: species or system Bos taurus. An outline of the steps:
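Bovine pancreatic alpha-chymotrypsin, 1 mg/mL stock in 50 mM Tris-HCl/100 mM NaCl/1 mM CaCl2, pH 7.8. Enzyme was preincubated with test sample in DMSO at 37 °C for 10 min. Then N-succinyl-Gly-Gly-Phe-p-nitroanilide was added at 0.75 mM final (≈Km). Absorbance rise at 405 nm was read every 5 min for 30 min. Samples were log/2 dilutions from 1 mM to 100 pM stocks, in triplicate, with PMSF as positive control.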

For assay [3], the species on record is Sus scrofa. Nature of the assay: Inhibition of pig trypsin up to 30 uM. An outline of the steps: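 Porcine pancreatic trypsin was run as the chymotrypsin assay: 50 mM Tris-HCl/100 mM NaCl/1 mM CaCl2, pH 7.8, with 10 min preincubation with sample in DMSO at 37 °C. Nα-benzoyl-DL-arginine-4-nitroanilide was the substrate. Absorbance at 405 nm was followed every 5 min for 30 min. Tests were done in triplicate, with PMSF as positive control.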

What is called IC50 is the concentration at which inhibition is half-maximal. As for `C/C=C1\NC(=O)[C@@H](NC(=O)[C@H](CCc2ccc(O)cc2)NC(=O)[C@H](C)NC(=O)[C@H](O)CO)[C@@H](C)OC(=O)[C@H](C(C)C)NC(=O)[C@H](Cc2ccc(O)cc2)N(C)C(=O)[C@H](Cc2ccccc2)N2C(=O)[C@H](CC[C@H]2O)NC1=O` [LYNGBYASTATIN 5], the figures for the IC50 in assay [1] and in assay [2] were 3.2 nM and 2800 nM, respectively. In addition, the outcome in assay [3] was inactive.
The corresponding values for `C/C=C1\NC(=O)[C@@H](NC(=O)[C@H](CCc2ccc(O)cc2)NC(=O)[C@H](C)NC(=O)[C@H](O)COS(=O)(=O)O)[C@@H](C)OC(=O)[C@H](C(C)C)NC(=O)[C@H](Cc2ccc(O)cc2)N(C)C(=O)[C@H](Cc2ccccc2)N2C(=O)[C@H](CC[C@H]2OC)NC1=O` [LYNGBYASTATIN 6] are 3.3 nM, 2500 nM and “inactive”.
Consider `C/C=C1\NC(=O)[C@@H](NC(=O)[C@H](CCC(N)=O)NC(=O)CCCCC)[C@@H](C)OC(=O)[C@H](C(C)C)NC(=O)[C@H](Cc2ccc(O)cc2)N(C)C(=O)[C@H](Cc2ccccc2)N2C(=O)[C@H](CC[C@H]2O)NC1=O` [LYNGBYASTATIN 7], for which the outcome in assay [3] was inactive.
For the molecule `C/C=C1\NC(=O)[C@@H](NC(=O)[C@H](CCC(N)=O)NC(=O)CCC)[C@@H](C)OC(=O)[C@H](C(C)C)NC(=O)[C@H](Cc2ccc(O)cc2)N(C)C(=O)[C@H](Cc2ccccc2)N2C(=O)[C@H](CC[C@H]2O)NC1=O` [SOMAMIDE B], the IC50 was found to be 9.5 nM in assay [1] and 4200 nM in assay [2]. The result in assay [3] was inactive.
